# Results from ChEMBL document CHEMBL1671701, “Discovery of potent small-molecule inhibitors of multidrug-resistant Plasmodium falciparum using a novel miniaturized high-throughput luciferase-based assay” (Antimicrob Agents Chemother, 2010).
# Assays:
# Plasmodium falciparum [1] = assay: Antiplasmodial activity against multidrug-resistant Plasmodium falciparum TM90C2B by SYBR Green 1-based fluorescence assay; format: functional, organism-based
# Procedure, shortened: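 Resistant TM90C2B parasites are treated over a dose range and growth is read as SYBR green I fluorescence. IC50 comes from a fit of the log dose-response relationship, as the mean of at least three separate experiments.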
# Plasmodium falciparum [2] = assay: Antiplasmodial activity against Plasmodium falciparum 3D7 infected in RBCs by firefly luciferase reporter gene assay; format: functional, organism-based; settings: Plasmodium falciparum, 3D7
# Procedure, shortened: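 Sorbitol-synchronised 3D7 expressing firefly luciferase from the HRPII promoter, at 1% late-ring parasitemia and 3% hematocrit in RPMI/albumax II medium. Sixteen 2-fold dilutions from 17 μM to 0.5 nM, 48 h at 37°C under 5% O2/5% CO2/N2. Bright-Glo luminescence is normalised to untreated infected and uninfected-RBC wells. IC50 by four-parameter logistic fit.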
# [3] = Cytotoxicity activity against human HAEC cells after 24 hrs; format: cell-based
# Plasmodium falciparum [4] = assay: Antiplasmodial activity against Plasmodium falciparum 3D7 by SYBR Green 1-based fluorescence assay; format: functional, organism-based
# HepG2 = assay: Cytotoxicity activity against human HepG2 cells after 24 hrs; format: cell-based; settings: HepG2, 24 h
Structure (SMILES),IC50 (Plasmodium falciparum [1]) [nM],IC50 (Plasmodium falciparum [2]) [nM],IC50 [3] [nM],IC50 (Plasmodium falciparum [4]) [nM],IC50 (HepG2) [nM]
COc1cccc(N(C(C)=O)C2=C(N(C)C)C(=O)c3ccccc3C2=O)c1,31,5.3,11000,35,13000
CC(=O)N(C1=C(N(C)C)C(=O)c2ccccc2C1=O)c1cccc(Cl)c1,72,14,45000,140,5100
CC(=O)N(C1=C(N(C)C)C(=O)c2ccccc2C1=O)c1ccc(Cl)cc1,,14,41000,,8100
